{"source": "paper PMC6055619", "about": "(British Journal of Haematology, 2018)", "key": {"patients with NDMM [1]": {"system": "patients with NDMM", "experiment": "Phase 1 dose escalation", "format": "in vivo, human", "settings": "twice-weekly ixazomib 3·0 or 3·7 mg plus Rd", "outline": "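Phase 1 tested two fixed ixazomib doses (3·0 and 3·7 mg) with a standard 3 + 3 scheme, scoring DLTs during cycle 1. MTD was the highest dose with ≤1 of 6 evaluable patients having a DLT. RP2D selection also used response rates and toxicity over later cycles.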"}, "patients with NDMM [2]": {"system": "patients with NDMM", "experiment": "Adverse events graded by NCI CTCAE v4·03", "format": "in vivo, human", "outline": "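AEs were recorded throughout treatment and for 30 days after the last dose, and graded by NCI CTCAE v4·03 in all patients given ≥1 dose of any study drug. Maintenance patients had responding or stable disease after 16 cycles of ixazomib-Rd induction. They then took single-agent oral ixazomib on days 1, 4, 8 and 11 of 21-day cycles, at the last-tolerated induction dose, until progression or unacceptable toxicity.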"}, "[3]": {"experiment": "Ixazomib plasma pharmacokinetics, non-compartmental analysis", "format": "in vivo, human", "settings": "for AUC(0-t): 3 mg, AUC0–72, geometric mean (%CV), RP2D 3·0 mg", "outline": "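Phase 1 patients took fixed oral ixazomib 3·0 or 3·7 mg on an empty stomach (≥1 h before or ≥2 h after a meal), on days 1, 4, 8 and 11 of a 21-day cycle. Co-dosing was lenalidomide 25 mg on days 1–14 plus dexamethasone 20 mg. Serial plasma samples were taken, and non-compartmental parameters were calculated on cycle 1 days 1 and 11. Values are reported as geometric mean (%CV).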"}, "[4]": {"settings": "ref Gupta et al, 2015b; cited from earlier work"}, "[5]": {"settings": "during single-agent ixazomib maintenance"}, "[6]": {"settings": "patients who received single-agent ixazomib maintenance"}, "[7]": {"settings": "received maintenance, n = 18, new-onset AEs during cycle ≥17"}}, "note": "Entries after “also recorded” stand apart in the source; their conditions may differ."}
{"smiles": "CC(C)C[C@H](NC(=O)CNC(=O)c1cc(Cl)ccc1Cl)B(O)O", "note": "[ixazomib]", "values": [{"measurement": "Dose-limiting toxicities in cycle 1", "setting": "patients with NDMM [1]", "value": "No dose‐limiting toxicities; also recorded: no DLTs"}, {"measurement": "New-onset drug-related grade 3 PN NEC", "setting": "patients with NDMM [2]; during maintenance", "value": 6, "unit": "%"}, {"measurement": "New-onset drug-related grade 3 hyperglycaemia", "setting": "patients with NDMM [2]; during maintenance", "value": 0, "unit": "%"}, {"measurement": "New-onset drug-related grade 3 rashes, eruptions and exanthems NEC", "setting": "patients with NDMM [2]; during maintenance", "value": 6, "unit": "%"}, {"measurement": "New-onset drug-related PN NEC", "setting": "patients with NDMM [2]; [5]", "value": 28, "unit": "%"}, {"measurement": "New-onset drug-related fatigue", "setting": "patients with NDMM [2]; [5]", "value": 11, "unit": "%"}, {"measurement": "New-onset drug-related rashes, eruptions and exanthems NEC", "setting": "patients with NDMM [2]; [5]", "value": 17, "unit": "%"}, {"measurement": "New-onset AEs resulting in dose reductions", "setting": "patients with NDMM [2]; patients who received ixazomib maintenance", "value": 33, "unit": "%"}, {"measurement": "New-onset drug-related AEs during maintenance", "setting": "patients with NDMM [2]; [6]", "value": 89, "unit": "%"}, {"measurement": "New-onset drug-related grade 3 AEs during maintenance", "setting": "patients with NDMM [2]; [6]", "value": 28, "unit": "%"}, {"measurement": "On-study deaths", "setting": "patients with NDMM [2]; received maintenance, n = 18, cycle ≥17", "value": "0 n (%)"}, {"measurement": "AE resulting in any study drug dose reduction", "setting": "patients with NDMM [2]; [7]", "value": "6 (33) n (%)"}, {"measurement": "AE resulting in discontinuation", "setting": "patients with NDMM [2]; [7]", "value": "3 (17) n (%)"}, {"measurement": "Any AE", "setting": "patients with NDMM [2]; [7]", "value": "16 (89) n (%)"}, {"measurement": "Any SAE", "setting": "patients with NDMM [2]; [7]", "value": "2 (11) n (%)"}, {"measurement": "Any drug-related AE", "setting": "patients with NDMM [2]; [7]", "value": "16 (89) n (%)"}, {"measurement": "Any drug-related SAE", "setting": "patients with NDMM [2]; [7]", "value": "2 (11) n (%)"}, {"measurement": "Any drug-related grade ≥3 AE", "setting": "patients with NDMM [2]; [7]", "value": "5 (28) n (%)"}, {"measurement": "Any grade ≥3 AE", "setting": "patients with NDMM [2]; [7]", "value": "8 (44) n (%)"}, {"measurement": "Drug-related ALT increased, All-grade", "setting": "patients with NDMM [2]; [7]", "value": "1 (6) n (%)"}, {"measurement": "Drug-related ALT increased, Grade 3", "setting": "patients with NDMM [2]; [7]", "value": "0 n (%)"}, {"measurement": "Drug-related Anxiety, All-grade", "setting": "patients with NDMM [2]; [7]", "value": "0 n (%)"}, {"measurement": "Drug-related Anxiety, Grade 3", "setting": "patients with NDMM [2]; [7]", "value": "0 n (%)"}, {"measurement": "Drug-related Constipation, All-grade", "setting": "patients with NDMM [2]; [7]", "value": "0 n (%)"}, {"measurement": "Drug-related Constipation, Grade 3", "setting": "patients with NDMM [2]; [7]", "value": "0 n (%)"}, {"measurement": "Drug-related Diarrhoea, All-grade", "setting": "patients with NDMM [2]; [7]", "value": "5 (28) n (%)"}, {"measurement": "Drug-related Diarrhoea, Grade 3", "setting": "patients with NDMM [2]; [7]", "value": "1 (6) n (%)"}, {"measurement": "Drug-related Dizziness, All-grade", "setting": "patients with NDMM [2]; [7]", "value": "1 (6) n (%)"}, {"measurement": "Drug-related Dizziness, Grade 3", "setting": "patients with NDMM [2]; [7]", "value": "0 n (%)"}, {"measurement": "Drug-related Dysgeusia, All-grade", "setting": "patients with NDMM [2]; [7]", "value": "0 n (%)"}, {"measurement": "Drug-related Dysgeusia, Grade 3", "setting": "patients with NDMM [2]; [7]", "value": "0 n (%)"}, {"measurement": "Drug-related Fatigue, All-grade", "setting": "patients with NDMM [2]; [7]", "value": "2 (11) n (%)"}, {"measurement": "Drug-related Fatigue, Grade 3", "setting": "patients with NDMM [2]; [7]", "value": "0 n (%)"}, {"measurement": "Drug-related Hyperglycaemia, All-grade", "setting": "patients with NDMM [2]; [7]", "value": "2 (11) n (%)"}, {"measurement": "Drug-related Hyperglycaemia, Grade 3", "setting": "patients with NDMM [2]; [7]", "value": "0 n (%)"}, {"measurement": "Drug-related Hyponatraemia, All-grade", "setting": "patients with NDMM [2]; [7]", "value": "0 n (%)"}, {"measurement": "Drug-related Hyponatraemia, Grade 3", "setting": "patients with NDMM [2]; [7]", "value": "0 n (%)"}, {"measurement": "Drug-related Insomnia, All-grade", "setting": "patients with NDMM [2]; [7]", "value": "0 n (%)"}, {"measurement": "Drug-related Insomnia, Grade 3", "setting": "patients with NDMM [2]; [7]", "value": "0 n (%)"}, {"measurement": "Drug-related Muscle spasms, All-grade", "setting": "patients with NDMM [2]; [7]", "value": "0 n (%)"}, {"measurement": "Drug-related Muscle spasms, Grade 3", "setting": "patients with NDMM [2]; [7]", "value": "0 n (%)"}, {"measurement": "Drug-related Muscular weakness, All-grade", "setting": "patients with NDMM [2]; [7]", "value": "2 (11) n (%)"}, {"measurement": "Drug-related Muscular weakness, Grade 3", "setting": "patients with NDMM [2]; [7]", "value": "1 (6) n (%)"}, {"measurement": "Drug-related Nausea, All-grade", "setting": "patients with NDMM [2]; [7]", "value": "6 (33) n (%)"}, {"measurement": "Drug-related Nausea, Grade 3", "setting": "patients with NDMM [2]; [7]", "value": "1 (6) n (%)"}, {"measurement": "Drug-related Neutropenia, All-grade", "setting": "patients with NDMM [2]; [7]", "value": "0 n (%)"}, {"measurement": "Drug-related Neutropenia, Grade 3", "setting": "patients with NDMM [2]; [7]", "value": "0 n (%)"}, {"measurement": "Drug-related Neutrophil count decreased, All-grade", "setting": "patients with NDMM [2]; [7]", "value": "1 (6) n (%)"}, {"measurement": "Drug-related Neutrophil count decreased, Grade 3", "setting": "patients with NDMM [2]; [7]", "value": "1 (6) n (%)"}, {"measurement": "Drug-related PN NEC, All-grade", "setting": "patients with NDMM [2]; [7]", "value": "5 (28) n (%)"}, {"measurement": "Drug-related PN NEC, Grade 3", "setting": "patients with NDMM [2]; [7]", "value": "1 (6) n (%)"}, {"measurement": "Drug-related Peripheral oedema, All-grade", "setting": "patients with NDMM [2]; [7]", "value": "2 (11) n (%)"}, {"measurement": "Drug-related Peripheral oedema, Grade 3", "setting": "patients with NDMM [2]; [7]", "value": "0 n (%)"}, {"measurement": "Drug-related Pneumonia, All-grade", "setting": "patients with NDMM [2]; [7]", "value": "0 n (%)"}, {"measurement": "Drug-related Pneumonia, Grade 3", "setting": "patients with NDMM [2]; [7]", "value": "0 n (%)"}, {"measurement": "Drug-related Rashes, eruptions and exanthems NEC, All-grade", "setting": "patients with NDMM [2]; [7]", "value": "3 (17) n (%)"}, {"measurement": "Drug-related Rashes, eruptions and exanthems NEC, Grade 3", "setting": "patients with NDMM [2]; [7]", "value": "1 (6) n (%)"}, {"measurement": "Drug-related Thrombocytopenia, All-grade", "setting": "patients with NDMM [2]; [7]", "value": "0 n (%)"}, {"measurement": "Drug-related Thrombocytopenia, Grade 3", "setting": "patients with NDMM [2]; [7]", "value": "0 n (%)"}, {"measurement": "Drug-related Vomiting, All-grade", "setting": "patients with NDMM [2]; [7]", "value": "3 (17) n (%)"}, {"measurement": "Drug-related Vomiting, Grade 3", "setting": "patients with NDMM [2]; [7]", "value": "1 (6) n (%)"}, {"measurement": "Tmax", "setting": "[3]; human, plasma, oral", "value": 1, "unit": "h"}, {"measurement": "AUC(0-t)", "setting": "[3]; human, plasma, oral, day 1", "value": 315, "unit": "ng·h/mL"}, {"measurement": "AUC(0-t)", "setting": "[3]; human, plasma, oral, day 11", "value": 1110, "unit": "ng·h/mL"}, {"measurement": "Pharmacokinetic interaction of ixazomib with Rd", "setting": "[3]; pharmacokinetic data similar to other studies", "value": "no pharmacokinetic interaction"}, {"measurement": "Effects on QTc or heart rate", "setting": "[4]", "value": "no clinically meaningful effects"}]}
